Molecular target: Prothrombin (Homo sapiens, UniProt P00734)
Test: Inhibition of thrombin (unknown origin) using CH3SO2-D-Cha-Gly-Arg-pNA.AcOH as substrate measured every 20 sec for 30 mins in presence of NaCl by UV-Visible spectrophotometric method
How it was run: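 Kinetic chromogenic assay at 25 ± 0.2 °C in 0.02 M Hepes, 0.154 M NaCl (Na⁺ for enzyme activation), final DMSO 6.5 %, pH 7.4 ± 0.05. Thrombin about 8-12 nM final, substrate 100 µM final, inhibitor 0.5-10× preliminary IC50. Enzyme added last to premixed substrate and inhibitor, A405 read. Rates gave dose-response IC50, then Ki via Cheng-Prusoff, and ΔG = RTlnKi.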

First: N=C(N)c1ccc(CNC(=O)[C@@H]2CCCN2C(=O)CCc2ccccc2)cc1
Second: N=C(N)c1ccc(CNC(=O)[C@@H]2CCCN2C(=O)OCc2ccccc2)cc1
The Ki of the first is 5.6-fold lower: 0.72 µM for the first, 4 µM for the second.

First: CS(=O)(=O)N1CCC[C@H]1C(=O)NCc1ccc(C(=N)N)cc1
Second: N=C(N)c1ccc(CNC(=O)[C@@H]2CCCN2S(N)(=O)=O)cc1
The Ki of the first is 2.4-fold lower: 68 µM for the first, 163 µM for the second. The first binds more tightly here.

Compared with `CCN1CCC[C@H]1C(=O)NCc1ccc(C(=N)N)cc1`, `CC(=O)N1CCC[C@H]1C(=O)NCc1ccc(C(=N)N)cc1` is 3.7-fold lower in Ki: 250 µM for the first, 68 µM for the second.

Going from `CC(C)(C)CC(=O)N1CCC[C@H]1C(=O)NCc1ccc(C(=N)N)cc1` to `CC(C)(C)OC(=O)N1CCC[C@H]1C(=O)NCc1ccc(C(=N)N)cc1`, the Ki rises from 4.2 µM to 11.9 µM (2.8-fold). The first binds more tightly here.

Going from `N=C(N)c1ccc(CNC(=O)[C@@H]2CCCN2C(=O)C(F)F)cc1` to `N=C(N)c1ccc(CNC(=O)[C@@H]2CCCN2C(N)=O)cc1`, the Ki rises from 17.9 µM to 59 µM (3.3-fold).

First: N=C(N)c1ccc(CNC(=O)[C@@H]2CCCN2C(=O)NCc2ccccc2)cc1
Second: N=C(N)c1ccc(CNC(=O)[C@@H]2CCCN2C(=O)CF)cc1
The Ki of the first is 3-fold lower: 14.5 µM for the first, 44 µM for the second.

Compared with `N=C(N)c1ccc(CNC(=O)[C@@H]2CCCN2C(=O)C(F)(F)F)cc1`, `N=C(N)c1ccc(CNC(=O)[C@@H]2CCCN2S(=O)(=O)C(F)(F)F)cc1` is 1.9-fold lower in Ki: 13.5 µM for the first, 7.1 µM for the second.

Work on `CC(C)(C)NC(=O)N1CCC[C@H]1C(=O)NCc1ccc(C(=N)N)cc1` yielded a Ki of 36 µM.
